Experimental data as given in ChEMBL document CHEMBL1128175, “Pyrrolo[2,1-c][1,4]benzothiazines: synthesis, structure-activity relationships, molecular modeling studies, and cardiovascular activity” (J Med Chem, 1995).

Assays:
[1] = target: T1, Voltage-gated L-type calcium channel (Rattus norvegicus, UniProt P22002+Q02485+P27732); experiment: Calcium antagonistic activity by measuring [3H]nitrendipine displacement at L-type [Ca2+] channel in rat cortex homogenate; type: functional, tissue-based
Method in brief: (§1)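 Cerebral cortex from male Sprague-Dawley rats, homogenized in 50 mM Na-Hepes pH 7.4 and washed five times by centrifugation at 48000g. Bound ligand collected by rapid filtration and counted. IC50 by log-probit analysis, converted to Ki by the Prusoff method. At least three experiments in triplicate.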

[2] = target: T2, Voltage-dependent L-type calcium channel subunit alpha-1C (Rattus norvegicus, UniProt P22002); experiment: Calcium antagonistic activity by measuring [3H]nitrendipine displacement from rat heart L-type [Ca2+] channel; type: functional
T2 sequence (P22002 whole entry, the tested form may be a part): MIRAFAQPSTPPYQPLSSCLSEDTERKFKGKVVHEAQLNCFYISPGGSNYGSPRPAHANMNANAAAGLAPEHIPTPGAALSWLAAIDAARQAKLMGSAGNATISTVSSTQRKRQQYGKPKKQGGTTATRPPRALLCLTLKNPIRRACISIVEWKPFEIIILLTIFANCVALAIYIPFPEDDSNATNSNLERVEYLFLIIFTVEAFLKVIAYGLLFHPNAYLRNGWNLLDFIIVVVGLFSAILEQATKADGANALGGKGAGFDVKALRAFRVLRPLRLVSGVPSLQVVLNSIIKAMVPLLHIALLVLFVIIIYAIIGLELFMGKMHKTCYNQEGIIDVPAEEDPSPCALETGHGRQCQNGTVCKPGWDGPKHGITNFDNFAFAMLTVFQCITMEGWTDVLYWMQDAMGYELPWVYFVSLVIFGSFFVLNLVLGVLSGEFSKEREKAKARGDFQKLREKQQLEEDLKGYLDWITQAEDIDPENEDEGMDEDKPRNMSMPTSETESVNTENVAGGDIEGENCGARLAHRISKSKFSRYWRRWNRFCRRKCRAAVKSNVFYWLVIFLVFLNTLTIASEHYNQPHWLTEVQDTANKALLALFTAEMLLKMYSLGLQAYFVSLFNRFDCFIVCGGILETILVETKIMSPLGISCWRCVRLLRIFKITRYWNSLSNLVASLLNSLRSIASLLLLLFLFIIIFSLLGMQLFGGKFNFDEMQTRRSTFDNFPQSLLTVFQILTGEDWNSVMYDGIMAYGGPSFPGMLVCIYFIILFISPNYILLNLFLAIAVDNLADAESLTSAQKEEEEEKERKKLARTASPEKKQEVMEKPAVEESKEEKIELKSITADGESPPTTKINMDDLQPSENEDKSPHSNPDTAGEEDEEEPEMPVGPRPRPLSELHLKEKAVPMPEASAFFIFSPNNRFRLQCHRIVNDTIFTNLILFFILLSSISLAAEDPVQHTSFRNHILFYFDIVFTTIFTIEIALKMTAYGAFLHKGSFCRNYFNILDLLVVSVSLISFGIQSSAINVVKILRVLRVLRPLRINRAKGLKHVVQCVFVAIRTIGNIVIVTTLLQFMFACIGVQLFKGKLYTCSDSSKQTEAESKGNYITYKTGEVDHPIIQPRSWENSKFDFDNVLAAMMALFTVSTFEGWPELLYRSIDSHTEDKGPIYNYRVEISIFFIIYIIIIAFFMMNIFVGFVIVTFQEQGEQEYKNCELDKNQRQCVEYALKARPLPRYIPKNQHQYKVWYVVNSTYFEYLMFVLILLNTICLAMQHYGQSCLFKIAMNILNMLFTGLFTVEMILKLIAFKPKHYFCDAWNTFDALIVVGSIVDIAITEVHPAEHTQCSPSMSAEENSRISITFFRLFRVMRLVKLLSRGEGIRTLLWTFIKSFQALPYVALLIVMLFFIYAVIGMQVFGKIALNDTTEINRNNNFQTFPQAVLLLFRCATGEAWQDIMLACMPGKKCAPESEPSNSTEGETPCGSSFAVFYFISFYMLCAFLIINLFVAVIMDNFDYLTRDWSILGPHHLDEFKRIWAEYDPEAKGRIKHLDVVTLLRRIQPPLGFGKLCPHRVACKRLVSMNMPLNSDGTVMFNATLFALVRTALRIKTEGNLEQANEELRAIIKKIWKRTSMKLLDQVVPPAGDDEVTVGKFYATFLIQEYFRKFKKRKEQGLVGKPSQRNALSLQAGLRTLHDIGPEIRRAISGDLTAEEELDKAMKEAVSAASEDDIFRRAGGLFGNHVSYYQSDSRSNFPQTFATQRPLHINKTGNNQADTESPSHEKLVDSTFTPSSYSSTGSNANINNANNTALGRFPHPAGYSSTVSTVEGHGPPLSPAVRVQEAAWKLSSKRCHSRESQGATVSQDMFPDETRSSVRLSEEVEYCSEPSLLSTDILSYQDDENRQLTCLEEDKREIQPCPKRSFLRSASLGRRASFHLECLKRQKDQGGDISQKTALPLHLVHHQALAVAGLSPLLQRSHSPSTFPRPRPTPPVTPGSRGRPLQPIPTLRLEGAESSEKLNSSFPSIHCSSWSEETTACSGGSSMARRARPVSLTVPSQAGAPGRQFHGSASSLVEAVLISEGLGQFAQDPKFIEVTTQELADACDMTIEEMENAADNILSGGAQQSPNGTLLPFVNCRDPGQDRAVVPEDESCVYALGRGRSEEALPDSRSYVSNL
Method in brief: (§2)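 Rat hearts perfused through the aorta with ice-cold saline, homogenized in 50 mM Na-Hepes pH 7.4, filtered through cheesecloth and washed five times at 48000g. Incubated 90 min at 0 °C in the dark with [3H]nitrendipine. Six displacer concentrations used, separated by filtration. IC50 by log-probit analysis, converted to Ki by Cheng-Prusoff. At least three experiments in triplicate.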

[3] = target: T1, Voltage-gated L-type calcium channel; experiment: Inhibition of [3H]nitrendipine binding at L-type [Ca2+] channel in rat cortex homogenate by 50%.; method in brief: as §1
Cavia porcellus [4] = organism: Cavia porcellus; experiment: Tested for the calcium antagonistic activity on K+-depolarized guinea pig aortic strips at 10e-4 M.; type: functional; settings: Aorta
Method in brief: (§3)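 Guinea pig aortic strips held at 1 g resting force and equilibrated 1 h in PSS. Contracted with 80 mM KCl (K+ replacing Na+). At plateau (about 30 min), compounds in DMSO were added cumulatively at 0.1-500 µM. Relaxation of isometric force measured.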

Cavia porcellus [5] = organism: Cavia porcellus; experiment: Inotropic negative potency on stimulated guinea pig left atrium; type: functional; settings: Cardiac atrium, read-out: ED50 (the source's name)
Method in brief: (§4)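 Guinea pig left atria driven at 1 Hz with 0.6-0.8 ms pulses at […], in oxygenated Tyrode at 35 °C, pH 7.4. Isometric force recorded. Cumulative compound additions of 0.1-100 µM from DMSO stock (bath DMSO ≤0.3%), each after steady state. Potency from log concentration-response curves by probit analysis, n = 6-8.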

Cavia porcellus [6] = organism: Cavia porcellus; experiment: Tested for the negative chronotropic activity on isolated guinea pig spontaneously beating right atrium at 5*10e-5 M.; type: functional, Cardiac atrium
Method in brief: (§5)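 Spontaneously beating right atria from guinea pigs (300-400 g) in oxygenated Tyrode (95% O2-5% CO2), 35 °C, pH 7.4, recorded isometrically. Compounds from DMSO diluted in PSS (DMSO ≤0.3%), added cumulatively at 0.1-100 µM once steady state was reached.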

Cavia porcellus [7] = organism: Cavia porcellus; experiment: Tested for the negative inotropic activity on isolated guinea pig left atrium at 10e-4 M; type: functional, Cardiac atrium; method in brief: as §4
Cavia porcellus [8] = organism: Cavia porcellus; experiment: Tested for the calcium antagonistic activity on K+-depolarized guinea pig aortic strips at 5*10e-5 M.; type: functional, Aorta; method in brief: as §3
Cavia porcellus [9] = organism: Cavia porcellus; experiment: The compound was tested for the negative chronotropic activity on isolated guinea pig spontaneously beating right atrium at 10e-4 M.; type: functional, Cardiac atrium; method in brief: as §5
Cavia porcellus [10] = organism: Cavia porcellus; experiment: Inotropic negative potency on spontaneously beating right atrium of guinea pig; type: functional, Cardiac atrium; method in brief: as §5
Cavia porcellus [11] = organism: Cavia porcellus; experiment: The compound was tested for the negative inotropic activity on isolated guinea pig left atrium at 5*10e-5 M; type: functional, Cardiac atrium; method in brief: as §4
[12] = target: T1, Voltage-gated L-type calcium channel; experiment: Calcium antagonistic activity by measuring [3H]nitrendipine displacement at calcium channel in rat cortex homogenate; type: functional, tissue-based; method in brief: as §1
Cavia porcellus [13] = organism: Cavia porcellus; experiment: Tested for the negative inotropic activity on isolated guinea pig left atrium at 10e-5 M; type: functional, Cardiac atrium; method in brief: as §4
Cavia porcellus [14] = organism: Cavia porcellus; experiment: Inotropic negative potency on stimulated guinea pig left atrium.; type: functional; settings: Cardiac atrium, read-out: ED50 (the source's name); method in brief: as §4
Cavia porcellus [15] = organism: Cavia porcellus; experiment: Inotropic negative potency on spontaneously beating right atrium of guinea pig, activity is expressed as […] values; type: functional, Cardiac atrium; method in brief: as §5
Cavia porcellus [16] = organism: Cavia porcellus; experiment: The compound was tested for the negative inotropic activity on isolated guinea pig left atrium at 5*10e-6 M; type: functional, Cardiac atrium; method in brief: as §4
Cavia porcellus [17] = organism: Cavia porcellus; experiment: Inotropic negative potency on stimulated guinea pig left atrium.(value in parentheses indicate 95% confidence limit*10e-6).; type: functional; settings: Cardiac atrium, read-out: ED50 (the source's name); method in brief: as §4
Cavia porcellus [18] = organism: Cavia porcellus; experiment: The compound was tested for the negative chronotropic activity on isolated guinea pig spontaneously beating right atrium at 10e-5 M.; type: functional, Cardiac atrium; method in brief: as §5
[19] = target: T2, Voltage-dependent L-type calcium channel subunit alpha-1C; experiment: The compound was tested for calcium antagonistic activity by measuring [3H]nitrendipine displacement from rat heart L-type calcium channels; Not active; type: functional; method in brief: as §2
Cavia porcellus [20] = organism: Cavia porcellus; experiment: The compound was tested for the calcium antagonistic activity on K+-depolarized guinea pig aortic strips; type: functional; settings: Aorta; method in brief: as §3
Cavia porcellus [21] = organism: Cavia porcellus; experiment: Inotropic negative potency on spontaneously beating right atrium of guinea pig.(value in parentheses indicate 95% confidence limit*10e-6).; type: functional, Cardiac atrium; method in brief: as §5
Cavia porcellus [22] = organism: Cavia porcellus; experiment: The compound was tested for the calcium antagonistic activity on K+-depolarized guinea pig aortic strips at 10e-4 M.; type: functional; settings: Aorta; method in brief: as §3

Row | SMILES | Ki [1] [nM] | IC50 [3] [nM] | EC50 (Cavia porcellus [5]) [nM] | inhibition at 100 µM (Cavia porcellus [4]) [%] | Decrease (Cavia porcellus [6]) [%] | further results
1 | CCC(C)NCc1ccc2n1-c1ccccc1SC2c1ccc(OC)cc1OC (stereo unspecified) |  | 15 | 600 |  |  | Inhibition (Cavia porcellus [8]): 18%; Decrease (Cavia porcellus [9]): 67%; ED30 (Cavia porcellus [10]): 420 nM; Decrease (Cavia porcellus [11]): 85%; Ki [12]: 5.5 nM; Ki [2]: 640 nM
2 | COc1ccc([C@@H]2Sc3ccccc3N(CCN(C)C)C(=O)[C@@H]2OC(C)=O)cc1 [DILTIAZEM] |  |  | 790 | 88 | 94 | ED30 (Cavia porcellus [10]): 70 nM; Decrease (Cavia porcellus [13]): 78%
3 | COc1ccc(C2Sc3ccccc3-n3c(CN4CCOCC4)ccc32)cc1 (stereo unspecified) |  | > 5000 |  |  |  | 
4 | CN(C)Cc1ccc2n1-c1ccccc1SC2(c1ccccc1)c1ccccc1 |  |  |  | 3.4 | 10 | EC50 (Cavia porcellus [14]): 890 nM; Decrease (Cavia porcellus [13]): 56%
5 | FC(F)(F)c1ccc2c(c1)-n1cccc1C(c1ccccc1)(c1ccccc1)S2 | 772 | 2060 |  |  |  | 
6 | CC(=O)OC1(c2ccccc2)Sc2ccccc2-n2cccc21 (stereo unspecified) | 1830 | 4700 |  | 36 | 33 | EC50 (Cavia porcellus [17]): 380 nM; Decrease (Cavia porcellus [11]): 86%
7 | COc1ccc([C@H]2Sc3ccccc3N3C(=O)CC[C@H]23)cc1 | 2 | 4.4 | 1200 | 32 | 39 | Decrease (Cavia porcellus [7]): 60%; Ki [2]: 35 nM
8 | COc1ccc(C2Sc3ccccc3-n3c(CNCCc4ccc(OC)c(OC)c4)ccc32)c(OC)c1 (stereo unspecified) |  |  | 560 |  | 10 | Inhibition (Cavia porcellus [8]): 9%; Decrease (Cavia porcellus [11]): 83%
9 | CC(=O)OC1(c2ccccc2)Sc2ccc(C(F)(F)F)cc2-n2cccc21 (stereo unspecified) | 24 | 65 |  |  |  | 
10 | Clc1cccc2c1SC(c1ccccc1)(c1ccccc1)c1cccn1-2 | 120 | 320 |  |  |  | 
11 | O=C1CC[C@@H]2[C@@H](c3ccccc3)Sc3ccccc3N12 | 0.29 | 0.78 | 230 | 37 | 20 | IC50 (Cavia porcellus [20]): 20000 nM; Decrease (Cavia porcellus [13]): 66%
12 | c1ccc(C2(c3ccccc3)Sc3ccccc3-n3cccc32)cc1 | 178 | 465 |  |  |  | 
13 | COc1ccc(C2Sc3ccccc3-n3cccc32)cc1 (stereo unspecified) |  | > 5000 |  |  |  | 
14 | Clc1ccc2c(c1)-n1cccc1C(c1ccccc1)(c1ccccc1)S2 | 1630 | 4350 |  |  |  | 

More lines, main results first:

Row | Ki [1] [nM] | IC50 [3] [nM] | EC50 (Cavia porcellus [5]) [nM] | SMILES | inhibition at 100 µM (Cavia porcellus [4]) [%] | Decrease (Cavia porcellus [6]) [%] | further results
15 | 31 | 82 |  | CN(C)Cc1ccc2n1-c1cccc(Cl)c1SC2(c1ccccc1)c1ccccc1 |  |  | Ki [2]: 26 nM
16 | 809 | 2160 | 730 | COc1ccc(C2(c3ccc(OC)cc3)Sc3ccccc3-n3c(CN(C)C)ccc32)cc1 | 12 | 48 | Decrease (Cavia porcellus [7]): 78%
17 |  | > 5000 |  | COc1ccc(C2(c3ccc(OC)cc3)Sc3ccc(C(F)(F)F)cc3-n3cccc32)cc1 |  |  | 
18 | 40.1 | 107 |  | CN(C)Cc1ccc2n1-c1cc(C(F)(F)F)ccc1SC2(c1ccccc1)c1ccccc1 |  |  | 
19 |  | 198 |  | COc1ccc(CCN(C)Cc2ccc3n2-c2ccccc2SC3c2ccccc2)cc1OC (stereo unspecified) |  |  | Ki [12]: 74 nM
20 |  |  | 450 | COc1ccc(C2Sc3ccccc3-n3c(CNCCc4ccc(OC)c(OC)c4)ccc32)cc1 (stereo unspecified) |  | 14 | Inhibition (Cavia porcellus [8]): 16%; Decrease (Cavia porcellus [7]): 82%
21 |  |  | 1500 | CN(C)Cc1ccc2n1-c1ccccc1SC2c1ccccc1 (stereo unspecified) | 42 | 76 | ED30 (Cavia porcellus [15]): 510 nM; Decrease (Cavia porcellus [7]): 79%
22 |  |  | 150 | COc1ccc(C2Sc3ccccc3-n3c(CN(C)C)ccc32)c(OC)c1 (stereo unspecified) |  |  | Inhibition (Cavia porcellus [8]): 5%; Decrease (Cavia porcellus [9]): 20%; Decrease (Cavia porcellus [16]): 68%; Ki [2]: 160 nM
23 |  | 1600 | 860 | COc1ccc(C2Sc3ccccc3-n3c(CN(C)CCc4ccc(OC)c(OC)c4)ccc32)c(OC)c1 (stereo unspecified) |  | 18 | Inhibition (Cavia porcellus [8]): 10%; Decrease (Cavia porcellus [11]): 62%; Ki [12]: 740 nM
24 |  | > 5000 |  | COc1ccc(C2Sc3ccccc3-n3c(CNc4ccc(F)cc4)ccc32)cc1 (stereo unspecified) |  |  | 
25 |  | 12 |  | CCC(C)NCc1ccc2n1-c1ccccc1SC2c1ccc(OC)cc1 (stereo unspecified) |  |  | Ki [12]: 4.4 nM
26 | 1750 | 4670 | 920 | COc1ccc(C2Oc3ccccc3-n3c(CN(C)C)ccc32)cc1 (stereo unspecified) | 24 |  | Decrease (Cavia porcellus [18]): 22%; Decrease (Cavia porcellus [7]): 69%; Ki [19]: Not Active
27 |  |  | 840 | COc1ccc(C2Sc3ccccc3-n3c(CN(C)CCc4ccc(OC)c(OC)c4)ccc32)cc1 (stereo unspecified) | 4 | 32 | Decrease (Cavia porcellus [7]): 86%; Ki [2]: 8.3 nM
28 |  | > 5000 |  | COc1ccc(C2Sc3ccccc3-n3c(CNc4ccc(F)cc4)ccc32)c(OC)c1 (stereo unspecified) |  |  | 
29 | 11 | 30 |  | COc1ccc(C2(OC(C)=O)Sc3ccccc3-n3cccc32)cc1 (stereo unspecified) | 11 | 70 | EC50 (Cavia porcellus [17]): 240 nM; ED30 (Cavia porcellus [21]): 2300 nM; Decrease (Cavia porcellus [13]): 71%
30 |  |  | 810 | COc1ccc(C2Sc3ccccc3-n3c(CN(C)C)ccc32)cc1 (stereo unspecified) |  |  | Decrease (Cavia porcellus [9]): 30%; Decrease (Cavia porcellus [13]): 75%; Ki [2]: 53 nM; inhibition at 100 µM (Cavia porcellus [22]): 10%
31 |  | > 5000 |  | COc1ccc(C2(c3ccc(OC)cc3)Sc3ccccc3-n3cccc32)cc1 |  |  | 
